Assay results as given in ChEMBL document CHEMBL3853326, “Proteolytically Stable Foldamer Mimics of Host-Defense Peptides with Protective Activities in a Murine Model of Bacterial Infection” (J Med Chem, 2016).
In brackets after ≈: the same amount, converted by molar mass. Activity calls are given as the source filed them.

Tests used:
[1] = Stability assessed as trypsin (unknown origin)-mediated compound degradation up to 3 mins by HPLC analysis; assay type: ADME; details: human, 0.05 h
[2] = Stability assessed as Streptomyces griseus pronase E-mediated compound degradation up to 3 mins by HPLC analysis; assay type: ADME; details: 0.05 h
[3] = Stability assessed as chymotrypsin(unknown origin)-mediated compound degradation up to 3 mins by HPLC analysis; assay type: ADME; details: human, 0.05 h
Bacillus anthracis [4] = assay: Time required for 50 % bactericidal activity against nonencapsulated Bacillus anthracis 9602PR at 20 ug/ml; assay type: functional
Bacillus anthracis [5] = assay: Time required for 50 % bactericidal activity against germinating spore form of Bacillus anthracis 9602P at 20 ug/ml; assay type: functional
Bacillus anthracis [6] = assay: Bactericidal activity against nonencapsulated Bacillus anthracis 9602PR assessed as reduction in colony forming units after 30 mins; assay type: functional; details: 0.5 h
Bacillus anthracis [7] = assay: Time required for 50 % bactericidal activity against encapsulated Bacillus anthracis 9602P at 20 ug/ml; assay type: functional
Bacillus anthracis [8] = assay: Bactericidal activity against encapsulated Bacillus anthracis 9602P assessed as reduction in colony forming units after 30 mins; assay type: functional; details: 0.5 h
Bacillus anthracis [9] = assay: Bactericidal activity against germinated spore form of Bacillus anthracis 9602P assessed as colony forming units after 30 mins; assay type: functional; details: 0.5 h
[10] = Drug uptake in BALB/c mouse kidney deep medulla at 100 ug, iv after 4 hrs by avidin-peroxidase/HE staining based assay; assay type: ADME, organism-based; details: in vivo
[11] = Drug uptake in BALB/c mouse kidney cortex at 100 ug, iv after 4 hrs by avidin-peroxidase/HE staining based assay; assay type: ADME, organism-based; details: in vivo
[12] = Drug uptake in BALB/c mouse liver at 100 ug, iv after 4 hrs by avidin-peroxidase/HE staining based assay; assay type: ADME, organism-based; details: in vivo
Bacillus anthracis [13] = assay: Bactericidal activity against germinating spore form of Bacillus anthracis at 5 ug/ml; assay type: functional
[14] = Drug uptake in BALB/c mouse kidney deep medulla epithelial cells at 100 ug, iv after 4 hrs by avidin-peroxidase/HE staining based assay; assay type: ADME, organism-based, Epithelial cell; details: in vivo
[15] = Drug uptake in BALB/c mouse kupffer cells at 100 ug, iv after 4 hrs by avidin-peroxidase/HE staining based assay; assay type: ADME, organism-based; details: in vivo
[16] = Drug uptake in BALB/c mouse cortical convoluted tubule epithelial cells at 100 ug, iv after 4 hrs by avidin-peroxidase/HE staining based assay; assay type: ADME, organism-based, Epithelial cell; details: in vivo
Bacillus anthracis [17] = assay: In vivo bactericidal activity against encapsulated Bacillus anthracis 9602P spores infected in mouse assessed as increase in time of survival at 20 ug/ml, administered intranasally for 15 mins to 48 hrs post infection measured for 15 days post dose; assay type: functional, organism-based
Bacillus anthracis [18] = assay: In vivo bactericidal activity against encapsulated Bacillus anthracis 9602P spores infected in mouse assessed as increase in time of survival at 20 ug/ml, sc administered for 15 mins to 48 hrs post infection measured for 15 days post dose; assay type: functional, organism-based
[19] = Ratio of drug level in liver to muscle in BALB/c mouse at 100 ug/ml, iv after 4 hrs by high resolution beta radiometric imaging analysis; assay type: ADME, organism-based; details: in vivo
Method in brief: (§1)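 BALB/c mice got 100 μg (5 μCi) tritiated compound iv in PBS. At 4, 30 and 48 h the mice were anaesthetised with halothane and frozen in isopentane/dry ice at −80 °C. Whole-body sagittal cryosections (20 μm, cut at −25 °C) were exposed 40 h on a β-imager. Counts per mm2 were read by image analysis, with a muscle-area detection threshold. Values are mean ± SD of 2–6 determinations.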

Bacillus anthracis [20] = assay: Time required for 50 % bactericidal activity against germinating spore form of Bacillus anthracis 9602P at 10 ug/ml; assay type: functional
[21] = Terminal half life in BALB/c mouse at 100ug, iv as bolus administration by liquid scintillation counting; assay type: ADME, organism-based; details: in vivo
Method in brief: (§2)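 Conscious BALB/c mice got one iv bolus of [3H]-labelled oligourea (0.5 × 10^6 cpm per 100 μg, 5.8 × 10−2 μmol) in PBS. Blood (10–20 μL) was drawn from the retro-orbital sinus at 0.6, 2, 3.5, 5.5, 8.7, 15 and 240 min and counted by liquid scintillation. PK was fitted by a two-compartment iv bolus model; n = 2 mice.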

[22] = Drug uptake in BALB/c mouse lungs at 20 ug/ml, administered intranasally up to 4 hrs by high resolution beta radiometric imaging analysis; assay type: ADME, Lung; details: in vivo, inhaled_or_intranasal
Method in brief: (§3)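 BALB/c mice got 20 μg (5 μCi) tritiated compound intranasally. At 4, 30 and 48 h they were anaesthetised with halothane and frozen at −80 °C. Whole-body 20 μm sagittal cryosections were exposed 40 h on a high-resolution β-imager. Regional radioactivity was quantified as counts per mm2 per 40 h by image analysis.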

[23] = Selectivity index, ratio of HD100 for sheep RBC to MIC for Escherichia coli ATCC 25922
Bacillus anthracis [24] = assay: Time required for 50 % bactericidal activity against encapsulated Bacillus anthracis 9602P at 10 ug/ml; assay type: functional
[25] = Stability assessed as Streptomyces griseus pronase E-mediated compound degradation after 24 hrs by HPLC analysis; assay type: ADME
[26] = Tmax in BALB/c mouse at 100ug, iv as bolus administration by liquid scintillation counting; assay type: ADME, organism-based; details: in vivo; method in brief: as §2
Bacillus anthracis [27] = assay: Time required for 95 % bactericidal activity against encapsulated Bacillus anthracis 9602P at 10 ug/ml; assay type: functional
[28] = Primary phase half life in BALB/c mouse at 100ug, iv as bolus administration by liquid scintillation counting; assay type: ADME, organism-based; details: in vivo; method in brief: as §2
[29] = Drug uptake in BALB/c mouse kidney cortex at 100 ug/ml, iv after 4 to 48 hrs by high resolution beta radiometric imaging analysis; assay type: ADME, organism-based; details: in vivo; method in brief: as §1
[30] = Selectivity index, ratio of HD100 for sheep RBC to MIC for Staphylococcus aureus ATCC 25923
[31] = Drug uptake in BALB/c mouse nasopharyngeal duct at 20 ug/ml, administered intranasally at 4 hrs post dose by high resolution beta radiometric imaging analysis; assay type: ADME; details: in vivo, inhaled_or_intranasal; method in brief: as §3
[32] = Stability assessed as trypsin (unknown origin)-mediated compound degradation after 24 hrs by HPLC analysis; assay type: ADME; details: human
[33] = Drug excretion in BALB/c mouse urinary bladder at 100ug, iv as bolus administration after 240 mins by liquid scintillation counting; assay type: ADME, organism-based; details: in vivo, 4 h; method in brief: as §2
[34] = Stability assessed as chymotrypsin(unknown origin)-mediated compound degradation after 24 hrs by HPLC analysis; assay type: ADME; details: human
Bacillus anthracis [35] = assay: Time required for 50 % bactericidal activity against nonencapsulated Bacillus anthracis 9602PR at 10 ug/ml; assay type: functional
Bacillus anthracis [36] = assay: Bactericidal activity against Bacillus anthracis 9602P non-germinated spores assessed as colony forming units at 10 ug/ml incubated for 30 mins followed by heating for 30 mins (reference value: 5.28 +/- 0.02 CFU); assay type: functional
[37] = Drug uptake in BALB/c mouse kidney cortex at 20 ug/ml, administered intranasally after 4 to 48 hrs by high resolution beta radiometric imaging analysis relative to iv dosing; assay type: ADME, organism-based; details: in vivo, inhaled_or_intranasal; method in brief: as §3
[38] = Drug uptake in BALB/c mouse liver at 100 ug/ml, iv after 4 to 48 hrs by high resolution beta radiometric imaging analysis; assay type: ADME, organism-based; details: in vivo; method in brief: as §1
[39] = Selectivity ratio of LC50 for mouse RAW 264.7 cells to ratio of EC50 for germinating spore form of Bacillus anthracis 9602P; assay type: ADME; details: RAW264.7 cells, read-out: Selectivity Index
[40] = Drug excretion in BALB/c mouse urine at 20 ug/ml, administered intranasally after 6 hrs by high resolution beta radiometric imaging analysis; assay type: ADME; details: in vivo, inhaled_or_intranasal
[41] = Plasma protein binding in CD1 mouse at 10 uM after 4 hrs by HPLC/MS/MS analysis; assay type: ADME, cell-free; details: read-out: PPB
Method in brief: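 Binding was measured by equilibrium dialysis against CD-1 mouse plasma.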

[42] = Ratio of drug level in kidney cortex to muscle in BALB/c mouse at 100 ug/ml, iv after 4 hrs by high resolution beta radiometric imaging analysis; assay type: ADME, organism-based; details: in vivo; method in brief: as §1
[43] = Drug uptake in BALB/c mouse kidney at 100ug, iv through bolus administration after 30 hrs by RP-HPLC analysis; assay type: ADME, organism-based; details: in vivo
Method in brief: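 Kidneys were taken 4 and 30 h after iv tritiated compound and homogenised in 1 N HCl. Homogenates were extracted with methanol/0.1% TFA (4:1), lyophilised 48 h and resuspended in water. Samples ran on C18 RP-HPLC with UV (224, 254 nm) and radioactivity detection. Elution was 10 min isocratic at 20% B, then 20–100% B over 15 min (B: acetonitrile, 0.1% TFA).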

[44] = Cytotoxicity against mouse RAW264.7 cells assessed as reduction in cell viability after 4 hrs by MTT assay; assay type: toxicity; details: read-out: LC50
Method in brief: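 RAW 264.7 murine macrophages (2 × 10^5 cells per well) were incubated with increasing compound concentrations for 4 h. Viability was read by MTT assay. The dose causing 50% cell lethality was reported as mean ± SEM, n = 3.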

For Ac-VKWVKWKV-NH2, the Stability [1] was “Unstable”, the Stability [2] was “Unstable” and the Stability [3] was “Unstable”.
`CC(C)NC(=O)N[C@H](CNC(=O)N[C@@H](CCCCN)CNC(=O)N[C@H](CNC(=O)N[C@H](CCC(=O)N[C@@H](CCCCN)CNC(=O)N[C@H](CNC(=O)N[C@@H](CCCCN)CNC(=O)N[C@H](CCC(N)=O)C(C)C)Cc1c[nH]c2ccccc12)C(C)C)Cc1c[nH]c2ccccc12)C(C)C` gave a Time (Bacillus anthracis [4]) of 45 s, a Time (Bacillus anthracis [5]) of 120 s and an EC50 (Bacillus anthracis [6]) of 8.5 µg/mL (≈ 6.13 µM). It also gave a Time (Bacillus anthracis [7]) of 75 s, an EC50 (Bacillus anthracis [8]) of 7 µg/mL (≈ 5.05 µM) and an EC50 (Bacillus anthracis [9]) of 10 µg/mL (≈ 7.21 µM).
In the case of `CC(C)[C@@H](CNC(=O)N[C@@H](CCCCN)CNC(=O)N[C@H](CNC(=O)N[C@H](CNC(=O)N[C@@H](CCCCN)CNC(=O)N[C@H](CNC(=O)N[C@@H](CCCCN)CNC(=O)N[C@H](CCC(N)=O)C(C)C)Cc1c[nH]c2ccccc12)C(C)C)Cc1c[nH]c2ccccc12)NC(=O)CCCC[C@@H]1SC[C@@H]2NC(=O)N[C@@H]21`, the Drug uptake [10] is reported as “Active”, the Drug uptake [11] is reported as “Active” and the Drug uptake [12] is reported as “Active”. The Activity (Bacillus anthracis [13]) was 64.8%, the Drug uptake [14] was “Active” and the Drug uptake [15] was “Active”. The Drug uptake [16] was “Active”.
With `CC(C)[C@@H](CCC(N)=O)NC(=O)NC[C@H](CCCCN)NC(=O)NC[C@H](Cc1c[nH]c2ccccc12)NC(=O)NC[C@H](CCCCN)NC(=O)NC[C@@H](NC(=O)NC[C@H](Cc1c[nH]c2ccccc12)NC(=O)NC[C@H](CCCCN)NC(=O)NC[C@@H](NC(=O)NCCSCC(=O)NCCNC(=O)CSCCNC(=O)N[C@H](CNC(=O)N[C@@H](CCCCN)CNC(=O)N[C@H](CNC(=O)N[C@H](CNC(=O)N[C@@H](CCCCN)CNC(=O)N[C@H](CNC(=O)N[C@@H](CCCCN)CNC(=O)N[C@H](CCC(N)=O)C(C)C)Cc1c[nH]c2ccccc12)C(C)C)Cc1c[nH]c2ccccc12)C(C)C)C(C)C)C(C)C` the EC50 (Bacillus anthracis [8]) was 0.5 µg/mL (≈ 0.169 µM), the Activity (Bacillus anthracis [17]) was “Active” and the EC50 (Bacillus anthracis [9]) was 0.2 µg/mL (≈ 0.0678 µM). For the same compound, the Activity (Bacillus anthracis [18]) was “Active”.
With `CC(C)NC(=O)N[C@H](CNC(=O)N[C@@H](CCCCN)CNC(=O)N[C@H](CNC(=O)N[C@H](CNC(=O)N[C@@H](CCCCN)CNC(=O)N[C@H](CNC(=O)N[C@@H](CCCCN)CNC(=O)N[C@H](CCC(N)=O)C(C)C)Cc1c[nH]c2ccccc12)C(C)C)Cc1c[nH]c2ccccc12)C(C)C` the Ratio [19] was 10, the Time (Bacillus anthracis [20]) was 60 s and the “beta t1/2” value [21] was 1.65 h. The Drug uptake [22] was “Active”, the Selectivity Index [23] was 8 and the Time (Bacillus anthracis [24]) was 30 s. For the same compound, the Stability [25] was “Stable”, the Tmax [26] was “<= 2 min” and the EC50 (Bacillus anthracis [6]) was 6 µg/mL (≈ 4.32 µM). For the same compound, the Time (Bacillus anthracis [27]) was under 2 min, the alphat1/2 [28] was 3 min and the Drug uptake [29] was “Active”. For the same compound, the Selectivity Index [30] was 8, the Drug uptake [31] was “Active” and the Stability [32] was “Stable”. For the same compound, the EC50 (Bacillus anthracis [8]) was 3.25 µg/mL (≈ 2.34 µM), the Drug excretion [33] was 2% and the Stability [34] was “Stable”. The Time (Bacillus anthracis [35]) was 35 s, the Activity (Bacillus anthracis [17]) was “Active” and the Activity (Bacillus anthracis [36]) was 5.26 CFU. For the same compound, the EC50 (Bacillus anthracis [9]) was 3.3 µg/mL (≈ 2.38 µM), the Drug uptake [37] was 70% and the Activity (Bacillus anthracis [18]) was “Active”. The Drug uptake [38] was “Active”, the selectivity ratio [39] was 9.5 and the Drug excretion [40] was 2%. The fraction unbound at 4 h, 10 µM [41] was 0.01, the Ratio [42] was 10 and the Drug uptake [43] was 89%. The CC50 at 4 h [44] was 31.1 µg/mL (≈ 22.4 µM).
